According to the array DNA melting data of Ke et al. (doi:10.1101/2024.01.08.574731):

How the values were obtained:
[1] = folding enthalpy; higher = less favourable; fluorescence melt of hairpins on a sequencing array, two-state fit; settings: sodium 0.088 M
In short: (§1)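 Bootstrapped two-state fits yielded melting temperature and folding enthalpy for library hairpins. Cy3 fluorescence, with annealed Cy3 and quencher oligos, was imaged on a sequenced MiSeq flow cell in 50 mM Na-HEPES pH 8.0, 25 mM NaCl in 2.5 °C steps up to 60 °C, and normalised to pre-quench Cy3 and to control constructs. Four replicates were combined by inverse variance, and fitted temperatures were raised by 9.35 °C to match UV melts.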

[2] = melting temperature; fluorescence melt of hairpins on a sequencing array, two-state fit, raised by 9.35 °C to match UV melts; settings: sodium 0.088 M
In short: as §1

Row | Sequence | folding enthalpy [1] | Tm [2]
1 | GGATACACGAAAGTGTCC (((..(((....)))))) | -50.1 kJ/mol | 35.9 °C
2 | GGATACCCGAAAGGGTCC (((..(((....)))))) | -43.7 kJ/mol | 31.9 °C
3 | GGATACCGAAAGGTCTCC (((.(((....))).))) | -106 kJ/mol | 47.6 °C
4 | GGATACGAAAGTAGATCC ((((((....)))..))) | -74.7 kJ/mol | 34.7 °C
5 | GGATACGAAAGTAGCTCC ((((((....)))..))) | -53.2 kJ/mol | 37.1 °C
6 | GGATACGAAAGTATTCC ((((((....))).))) | -95.4 kJ/mol | 42.9 °C
7 | GGATAGCGAAAGCTGTCC (((.(((....))).))) | -176 kJ/mol | 59.3 °C
8 | GGATAGGAAACTATCC ((((((....)))))) | -128 kJ/mol | 51.4 °C
9 | GGATAGGCGAAAGCCTCC (((..(((....)))))) | -42.6 kJ/mol | 36.6 °C
10 | GGATAGGGAAACCTATCC (((((((....))))))) | -200 kJ/mol | 56.8 °C
11 | GGATATACGAAAGTATCC (((..(((....)))))) | -70.9 kJ/mol | 36 °C
12 | GGATATGCGAAAGCATCC (((..(((....)))))) | -51.1 kJ/mol | 36.5 °C
13 | GGATATGGAAACGTATCC (((((.(....).))))) | -148 kJ/mol | 43.4 °C
14 | GGATCAGAAATGATCC ((((((....)))))) | -150 kJ/mol | 55.3 °C
15 | GGATCAGGAAACTGATTC (.(((((....))))).) | -130 kJ/mol | 44.4 °C
16 | GGATCCCGAAAGGGGTCC (((.(((....))).))) | -165 kJ/mol | 65.8 °C
17 | GGATCCGAAAGGACTCC ((((((....))).))) | -99.9 kJ/mol | 47.4 °C
18 | GGATCCGGAAACGGACCC ((.((((....)))).)) | -88.7 kJ/mol | 50.4 °C
19 | GGATCGCGAAAGCGTTCC (((.(((....))).))) | -116 kJ/mol | 57.8 °C
20 | GGATCGGGAAACCGGTCC (((.(((....))).))) | -211 kJ/mol | 56.1 °C
21 | GGATCTGAAAAGATCC ((((((....)))))) | -155 kJ/mol | 58.3 °C
22 | GGATCTGGAAACAGGTCC (((.(((....))).))) | -132 kJ/mol | 50.6 °C
23 | GGATGAGGAAACTCGTTC (.(.(((....))).).) | -66.1 kJ/mol | 28.3 °C

Row | Sequence | folding enthalpy [1] | Tm [2]
24 | GGATGAGGAAACTTATCC ((((.((....)).)))) | -140 kJ/mol | 38.6 °C
25 | GGATGCCGAAAGGCTTCC (((.(((....))).))) | -119 kJ/mol | 60.3 °C
26 | GGATGCGAAAGCAATTCC ((((((....)))..))) | -67.3 kJ/mol | 36.7 °C
27 | GGATGCGAAAGCAGCTCC ((((((....)))..))) | -47.3 kJ/mol | 47.5 °C
28 | GGATGCGAAAGCAGGTCC ((((((....)))..))) | -49.2 kJ/mol | 37.7 °C
29 | GGATGCGAAAGCATGTCC ((((((....)))..))) | -49 kJ/mol | 35.9 °C
30 | GGATGCGAAAGCATTTCC ((((((....)))..))) | -46.3 kJ/mol | 38.8 °C
31 | GGATGCGGAAACGTATCC ((((.((....)).)))) | -195 kJ/mol | 52.6 °C
32 | GGATGGACGAAAGTCTCC (((..(((....)))))) | -56.9 kJ/mol | 32.5 °C
33 | GGATGGCGAAAGCCCTCC (((.(((....))).))) | -131 kJ/mol | 49.2 °C
34 | GGATGGCGAAAGCCTTCC (((.(((....))).))) | -102 kJ/mol | 56.6 °C
35 | GGATGGGGAAACCCGTCC (((.(((....))).))) | -203 kJ/mol | 54.2 °C
36 | GGATGTCGAAAGACTCC (((.(((....)))))) | -106 kJ/mol | 51.8 °C
37 | GGATGTCGAAAGACTTCC (((.(((....))).))) | -166 kJ/mol | 51.5 °C
38 | GGATGTGGAAACATGTCC (((..((....))..))) | -87.4 kJ/mol | 40 °C
39 | GGATTAGAAATAATCC ((((((....)))))) | -123 kJ/mol | 42.8 °C
40 | GGATTCCGAAAGGACTCC (((.(((....))).))) | -162 kJ/mol | 47 °C
41 | GGATTCGAAAGAAGCTCC ((((((....)))..))) | -59.3 kJ/mol | 32.8 °C
42 | GGATTCGGAAACGGATCC ((((.((....)).)))) | -164 kJ/mol | 53 °C
43 | GGATTGCCGAAAGGCTCC (((..(((....)))))) | -35.1 kJ/mol | 37.6 °C
44 | GGATTGCGAAAGCATCC (((.(((....)))))) | -86.8 kJ/mol | 50.8 °C
45 | GGATTGGCGAAAGCCTCC (((..(((....)))))) | -43.8 kJ/mol | 35.3 °C
46 | GGATTGGGAAACCAATCC (((((((....))))))) | -204 kJ/mol | 60.2 °C

Row | Sequence | folding enthalpy [1] | Tm [2]
47 | GGATTTCCGAAAGGATCC (((..(((....)))))) | -73.6 kJ/mol | 34.2 °C
48 | GGATTTCGAAAGAACTCC (((.(((....))).))) | -123 kJ/mol | 38 °C
49 | GGCAAACGAAAGTTGGCC (((.(((....))).))) | -184 kJ/mol | 60.2 °C
50 | GGCAAAGGAAACCTTGCC (((((.(....).))))) | -132 kJ/mol | 49.3 °C
51 | GGCAAAGGAAACTTTGTC (.(((((....))))).) | -122 kJ/mol | 46.5 °C
52 | GGCAACGAAAGTTCTGCC ((((((....)))..))) | -114 kJ/mol | 40.4 °C
53 | GGCAACGAAAGTTGTGCC ((((((....)))..))) | -56.6 kJ/mol | 51.2 °C
54 | GGCAACGAAAGTTTAGCC ((((((....)))..))) | -122 kJ/mol | 43.5 °C
55 | GGCAACGCGAAAGCGGCC (((..(((....)))))) | -82.9 kJ/mol | 59.7 °C
56 | GGCAAGCCGAAAGGCGCC (((..(((....)))))) | -60.3 kJ/mol | 59.8 °C
57 | GGCAAGGGAAACCTTGTC (.(((((....))))).) | -133 kJ/mol | 50.6 °C
58 | GGCAATCGAAAGATGCC (((.(((....)))))) | -169 kJ/mol | 56.5 °C
59 | GGCACACGAAAGTGAGCC (((.(((....))).))) | -159 kJ/mol | 63.5 °C
60 | GGCACAGGAAACTATGCC ((((.((....)).)))) | -122 kJ/mol | 41.7 °C
61 | GGCACAGGAAACTGTGTC (.(((((....))))).) | -135 kJ/mol | 54 °C
62 | GGCACCGAAAGGTAGGCC ((((((....)))..))) | -124 kJ/mol | 52.7 °C
63 | GGCACCGAAAGGTCGCC ((((((....))).))) | -149 kJ/mol | 59.4 °C
64 | GGCACCGGAAACAGCGCC (((.(.(....).).))) | -92.3 kJ/mol | 34.5 °C
65 | GGCACCGGAAACGGCACC ((..(((....)))..)) | -66 kJ/mol | 30.9 °C
66 | GGCACCGGAAACGGCGCC (((.(((....))).))) | -220 kJ/mol | 61.2 °C
67 | GGCACTCGAAAGAGCGCC (((.(((....))).))) | -222 kJ/mol | 59.3 °C
68 | GGCAGAGGAAACTCTGTC (.(((((....))))).) | -129 kJ/mol | 49.7 °C
69 | GGCAGATCGAAAGATGCC (((..(((....)))))) | -112 kJ/mol | 49.4 °C

Row | Sequence | folding enthalpy [1] | Tm [2]
70 | GGCAGCCCGAAAGGGGCC (((..(((....)))))) | -55.7 kJ/mol | 50.7 °C
71 | GGCAGCGAAAGCTATGCC ((((((....)))..))) | -120 kJ/mol | 55.3 °C
72 | GGCAGCGAAAGCTCCGCC ((((((....)))..))) | -80.4 kJ/mol | 56 °C
73 | GGCAGCGAAAGCTCGGCC ((((((....)))..))) | -74 kJ/mol | 53.5 °C
74 | GGCAGCGAAAGCTTAGCC ((((((....)))..))) | -108 kJ/mol | 51.7 °C
75 | GGCAGCGGAAACGCCACC ((..(((....)))..)) | -58 kJ/mol | 36.6 °C
76 | GGCAGCGGAAACGCCGCC (((.(((....))).))) | -131 kJ/mol | 61.5 °C
77 | GGCAGCTCGAAAGAGGCC (((..(((....)))))) | -72.6 kJ/mol | 47.3 °C
78 | GGCAGGCGAAAGCCCGCC (((.(((....))).))) | -95.5 kJ/mol | 66.2 °C
79 | GGCAGTCGAAAGACCGCC (((.(((....))).))) | -146 kJ/mol | 58 °C
80 | GGCATAACGAAAGTTGCC (((..(((....)))))) | -109 kJ/mol | 50.8 °C
81 | GGCATACGAAAGTAAGCC (((.(((....))).))) | -155 kJ/mol | 54 °C
82 | GGCATCACGAAAGTGGCC (((..(((....)))))) | -91.6 kJ/mol | 48.2 °C
83 | GGCATCGAAAGATGTGCC ((((((....)))..))) | -74.3 kJ/mol | 46.4 °C
84 | GGCATCGCGAAAGCGGCC (((..(((....)))))) | -72.8 kJ/mol | 54.9 °C
85 | GGCATCGGAAACGACGCC (((.(((....))).))) | -176 kJ/mol | 52.3 °C
86 | GGCATGCGAAAGCAAGCC (((.(((....))).))) | -116 kJ/mol | 65.4 °C
87 | GGCATGCGAAAGCACGCC (((.(((....))).))) | -114 kJ/mol | 63.4 °C
88 | GGCATGGGAAACCATGTC (.(((((....))))).) | -111 kJ/mol | 52.5 °C
89 | GGCATTCGAAAGAACGCC (((.(((....))).))) | -189 kJ/mol | 50.6 °C
90 | GGCATTGGAAACAACGCC (((.(((....))).))) | -144 kJ/mol | 44.6 °C
91 | GGCCAACGAAAGTTAGCC (((.(((....))).))) | -122 kJ/mol | 50.1 °C
